pIC50: −log10 of the molar value.
Assays:
Albumin = Albumin (Homo sapiens, UniProt P02768); assay: Human serum albumin index was measured by retention time on an HPLC column containing human albumin
Outline: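 HPLC on a column containing human serum albumin. Retention volume of each compound is divided by that of a reference standard and normalized so the standard equals 100.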

Glutamate NMDA receptor = assay: Affinity for the glycine binding site on rat N-methyl-D-aspartate glutamate receptor 1, determined by displacement of the glycine site antagonist [3H]L-689,560 from rat cortical membranes; format: cell membranes, Membrane
Mus musculus [1] = assay: Anticonvulsant activity measured by its ability to protect against audiogenic seizure in DBA/2 mice when dosed intraperitoneally 30 min prior to seizure induction.; format: functional; details: ip
Outline: (§1)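 DBA/2 mice, compound dosed intraperitoneally 30 min before induction of audiogenic seizures. Reported as ED50 (mg/kg and μmol/kg) or as number protected/number tested at a single dose. For some compounds the test was run 10 min after dosing.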

[2] = biological target: Glutamate NMDA receptor (Rattus norvegicus) (UniProt P35439+Q00959+Q00960+Q00961+Q62645+Q8VHN2+Q9R1M7); assay: Protein binding index(PBI) reflects the relative displacement of [3H]glycine from rat cortical membranes in the presence and absence of 0.2% human serum albumin; format: cell membranes; details: Membrane
Outline: (§2)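 [³H]glycine displacement from rat cortical membranes, with and without 0.2% (w/v) human serum albumin. Separation by centrifugation. Index = IC50 with albumin / IC50 without albumin.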

[3] = Protein binding index(PBI) is the ratio of binding affinities for the displacement of [3H]-glycine from rat cortical membranes in the presence and absence of 0.2% human serum albumin; format: functional, cell membranes; details: Membrane; outline: as §2
[4] = Partition coefficient (logP); format: physicochemical; details: octanol/water
Outline: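 Octanol/pH 7.4 buffer partition; values were either measured or calculated from tables of π values.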

Mus musculus [5] = assay: Anti convulsant activity of compound was measured by its ability to protect against audiogenic seizure in DBA/2 mice when dosed intraperitoneally 30 min prior to seizure induction.; format: functional; details: ip; outline: as §1
[6] = protein binding index(PBI) is the ratio of binding affinities for the displacement of [3H]- glycine from rat cortical membranes in the presence and absence of 0.2% human serum albumin; format: cell membranes; details: Membrane; outline: as §2
Mus musculus [7] = assay: Ability of intravenously administered compound to prevent seizures, induced by NMDLA (500 mg/kg sc) in mice, in the presence of 60 mg/kg of warfarin; format: functional; details: route intravenous
Outline: (§3)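 Swiss Webster mice; seizures induced by N-methyl-D,L-aspartate 500 mg/kg sc. Test compound given iv 15 min before NMDLA. Where warfarin is used, it is given iv 15 min before the test compound.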

Rattus norvegicus = species: Rattus norvegicus; assay: Clearance into cortex from rat plasma or PBS; format: ADME, organism-based; details: in vivo
Outline: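 Rat in situ brain perfusion (Takasato method, Gratton modifications). Compound is dissolved in phosphate-buffered saline and perfused 10 s, or dissolved in rat plasma and perfused 60 s. Drug in cortex is measured and clearance from the perfusate into cortex is calculated (mL s⁻¹ g⁻¹ × 10⁴). Mean with SEM, n = 4.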

Mus musculus [8] = assay: Ability of intravenously administered compound to prevent seizures, induced by NMDLA (500 mg/kg sc) in mice, in the presence of 100 mg/kg of warfarin; format: functional; details: route intravenous; outline: as §3
Mus musculus [9] = assay: Ability of intravenously administered compound to prevent seizures, induced by NMDLA (500 mg/kg sc) in mice; format: functional; outline: as §3

Sequence of Albumin (P02768 whole entry): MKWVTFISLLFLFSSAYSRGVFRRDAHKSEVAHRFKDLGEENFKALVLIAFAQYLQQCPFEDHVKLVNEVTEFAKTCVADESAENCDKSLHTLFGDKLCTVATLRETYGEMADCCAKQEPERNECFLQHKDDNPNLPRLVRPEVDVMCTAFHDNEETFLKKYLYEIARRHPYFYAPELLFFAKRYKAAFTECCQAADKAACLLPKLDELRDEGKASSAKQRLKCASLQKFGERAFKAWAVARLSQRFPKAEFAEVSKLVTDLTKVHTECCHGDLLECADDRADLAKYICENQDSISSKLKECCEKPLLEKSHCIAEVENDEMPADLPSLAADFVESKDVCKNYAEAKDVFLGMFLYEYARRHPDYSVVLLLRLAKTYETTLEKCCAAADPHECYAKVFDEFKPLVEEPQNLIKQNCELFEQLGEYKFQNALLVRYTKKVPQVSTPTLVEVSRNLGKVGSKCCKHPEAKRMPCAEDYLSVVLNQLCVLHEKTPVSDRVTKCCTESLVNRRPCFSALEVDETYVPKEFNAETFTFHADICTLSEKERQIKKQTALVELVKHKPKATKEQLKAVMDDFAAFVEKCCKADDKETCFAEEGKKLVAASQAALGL

Row | HSAI (Albumin) | pIC50 (Glutamate NMDA receptor) | PBI [2] | logP [4] | Structure (SMILES) | other results
1 | 2 | 7.41 | 1.1 | – | NCc1ccc(CC(=O)N[C@H]2C[C@H](C(=O)O)Nc3cc(Cl)cc(Cl)c32)cc1 | ED50 (Mus musculus [1]): 30 mg/kg
2 | – | – | 3.7 | – | Nc1c(-c2ccccc2)c(O)nc2cc(Cl)ccc12 | –
3 | 13 | – | – | – | C=C(C)COc1cccc(C2=C(O)/C(=C/CC)NC2=O)c1 | PBI [3]: 12.1
4 | – | – | 127 | – | Oc1nc2cc(Cl)ccc2c(O)c1-c1cccc(Oc2ccsc2)c1 | ED50 (Mus musculus [1]): 0.75 mg/kg
5 | 126 | – | – | 2.83 | O=c1[nH]c2cc(Cl)ccc2c(O)c1-c1cccc(Cc2ccccc2)c1 | –
6 | 2 | – | – | 1.15 | O=C(O)c1cc(O)c2ccc(Cl)cc2n1 [7-CHLOROKYNURENIC ACID] | –
7 | 49 | 8.05 | – | 3.01 | Oc1nc2cc(Cl)ccc2c(O)c1-c1cccc(Cc2ccc(CCN3CCOCC3)cc2)c1 | –
8 | 97 | 8.35 | 193 | 2.81 | COc1ccc(Cc2cccc(-c3c(O)c4ccc(Cl)cc4[nH]c3=O)c2)cc1 | ED50 (Mus musculus [1]): 0.7 mg/kg
9 | 78 | 8.66 | – | 3.34 | COCOc1ccc(Cc2cccc(-c3c(O)c4ccc(Cl)cc4[nH]c3=O)c2)cc1 | ED50 (Mus musculus [5]): 0.5 mg/kg
10 | 82 | – | – | 2.75 | O=c1[nH]c2cc(Cl)ccc2c(O)c1-c1cccc(Oc2ccsc2)c1 | –
11 | 16 | 6.37 | 41 | 2 | N[C@H](Cc1cc(I)c(OCCc2ccc(O)cc2)c(I)c1)C(=O)O | –
12 | – | 4.78 | – | 0.7 | CCOC(=O)c1c(O)c2ccc(Cl)cc2[nH]c1=O | –
13 | 10 | – | – | 1.6 | O=c1[nH]c2cc(Cl)ccc2c(O)c1-c1ccccc1 | ED50 (Mus musculus [5]): 4.5 mg/kg; PBI [6]: 37
14 | 15 | – | 8.2 | – | Oc1ccccc1-c1cc2ccc(Cl)cc2nc1O | –
15 | – | – | 3.1 | – | Oc1nc2ccccc2c(O)c1-c1ccccc1 | ED50 (Mus musculus [1]): 10.9 mg/kg
16 | 70 | – | 28.5 | 4.34 | Oc1nc2cc(Cl)ccc2c2oc3ccccc3c12 | –
17 | 100 | – | 94 | 2.9 | O=c1[nH]c2cc(Cl)ccc2c(O)c1-c1cccc(Oc2ccccc2)c1 | ED50 (Mus musculus [7]): 1.9 mg/kg; ED50 (Mus musculus [1]): 0.88 mg/kg; Cortex_Clearance (Rattus norvegicus): 0 ml s-1 (10e4*g)-1; ED50 (Mus musculus [8]): 0.64 mg/kg; ED50 (Mus musculus [9]): 3.6 mg/kg
18 | – | – | 758 | – | Oc1nc2cc(Cl)ccc2c(O)c1-c1cccc(Cc2ccccc2)c1 | ED50 (Mus musculus [1]): 1.3 mg/kg
19 | 8 | 6.32 | – | – | Cc1ccc(-c2c(O)c3ccc(Cl)cc3[nH]c2=O)o1 | Cortex_Clearance (Rattus norvegicus): 4.4 ml s-1 (10e4*g)-1
20 | 3 | – | 5.4 | – | COC(=O)c1c(O)c2ccc(Cl)cc2[nH]c1=O | Cortex_Clearance (Rattus norvegicus): 2.8 ml s-1 (10e4*g)-1

Row | HSAI (Albumin) | pIC50 (Glutamate NMDA receptor) | PBI [2] | logP [4] | Structure (SMILES) | other results
21 | 260 | – | – | 4.5 | Oc1nc2cc(Cl)ccc2c(O)c1-c1ccc2c(c1)Oc1ccccc1O2 | –
22 | 7 | 4.52 | – | – | CCOC(=O)c1c(O)c2ccc(I)cc2[nH]c1=O | –
23 | 9 | 5.96 | – | – | O=C(c1cccs1)c1c(O)c2ccc(Cl)cc2[nH]c1=O | –
24 | 5 | – | 26.5 | -0.44 | O=C(O)c1cc(O)c2c(Cl)cc(Cl)cc2n1 | –
25 | 267 | 8.62 | – | – | CSc1ccc(Cc2cccc(-c3c(O)nc4cc(Cl)ccc4c3O)c2)cc1 | –
26 | 42 | 6.16 | 32 | – | CC/C=C1\NC(=O)C(c2cccc(Oc3ccccc3)c2)=C1O | –
27 | 24 | 7.62 | – | 2.78 | O=C(CC1CCc2cc(Br)cc3[nH]c(=O)c(=O)n1c23)Nc1ccccc1 (stereo not drawn) | –
28 | 197 | 9.00 | – | 2.24 | O=C(/C=C/c1c(C(=O)O)[nH]c2cc(Cl)cc(Cl)c12)Nc1ccccc1 | –
29 | 6 | – | – | 0.35 | O=C(c1c(O)nc2cc(Cl)ccc2c1O)C1CC1 | –
30 | 11 | 6.45 | – | – | Oc1nc2cc(Cl)ccc2c(O)c1-c1ccsc1 | –
31 | 13 | 7.49 | – | – | CN(C)Cc1sccc1Oc1cccc(-c2c(O)nc3cc(Cl)ccc3c2O)c1 | –
32 | 31 | 7.96 | – | – | C=C(C)COc1cccc(-c2c(O)nc3cc(Cl)ccc3c2O)c1 | –
33 | 28 | 8.55 | – | – | O=c1[nH]c2cc(Cl)c(Cl)c([N+](=O)[O-])c2[nH]c1=O [LICOSTINEL] | ED50 (Mus musculus [1]): 3.3 mg/kg
34 | 7 | 5.17 | – | – | Nc1c(-c2ccccc2)c(=O)[nH]c2cc(Cl)ccc12 | –
35 | 7 | – | – | 0.62 | O=C1Nc2cc(Cl)ccc2CC1[N+](=O)[O-] (stereo not drawn) | ED50 (Mus musculus [1]): 13.5 mg/kg
36 | 50 | 8.05 | – | – | Oc1nc2cc(Cl)ccc2c(O)c1-c1cccc(Cc2ccoc2)c1 | –
37 | 159 | – | – | – | Oc1nc2cc(Cl)ccc2c(O)c1-c1ccc(Oc2ccccc2)cc1 | ED50 (Mus musculus [1]): 8.3 mg/kg
38 | 28 | – | – | 1.66 | O=C(Cc1ccccc1)c1c(O)c2ccc(Cl)cc2[nH]c1=O | –
39 | 32 | 6.26 | 11.7 | 2.65 | COc1ccc(CCOc2c(I)cc(C[C@@H](N)C(=O)O)cc2I)cc1 | –
40 | 9 | 7.12 | – | – | O=C(O)c1cccc(-c2c(O)nc3cc(Cl)ccc3c2O)c1 | –

— ChEMBL document CHEMBL1130334, “Effect of plasma protein binding on in vivo activity and brain penetration of glycine/NMDA receptor antagonists” (J Med Chem, 1997)
